Only some compounds are listed: those with a hit (about 12% of all), similar ones and a draw of the others.
Dynein cargo inh: inhibitors of GR-EGFP nuclear translocation, primary screen, dynein cargo transport inhibitor project, imaging, high-content, 3617.4 mouse cells. test concentration mostly 20 µM; stimulated with dexamethasone, 1 µM; hits give low values. z-score, hits read low. 220,000 tested, 0.47% active. AID 1381, 2008;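 active means plate z-score of nuclear minus cytoplasmic receptor signal below a set negative limit, without overly bright fluorescence or cell loss, cut at about -3.5 in these data, passing the limit was not always enough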;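 further: z-score of nuclear minus cytoplasmic ring GR-EGFP intensity difference per well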
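Buffer or medium – tet-free medium with charcoal-stripped serum · Signal – automated 10x imaging of fixed Hoechst-stained cells · Also added – dexamethasone agonist, 1.0 µM final, for 30 min · Incubation – induction 48 h, compound 1 h, agonist 30 min · Read-out – GR-EGFP nuclear translocation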
CHOP inh: inhibitors of CHOP promoter induction, primary screen, cell-based, unfolded protein response, luciferase reporter. inhibition, % at 10 µM. 220,000 tested, 3.8% active. CHO-K1 CHOP-promoter luciferase, tunicamycin-induced, 15-18 h. AID 2732, 2010;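 active means compounds that reduced the stress-induced luciferase reporter signal by more than about 70% of percent inhibition, limit read from the data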
Lmaj promast: Leishmania major promastigote growth inhibition, primary screen. Leishmania major promastigotes, resazurin fluorescence viability. inhibition, % at 10 µM. 200,000 tested, 9% active. AID 1063, 2008; in the data active means inhibition above about 50%;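 further: promastigotes grown with compound for 44 hours at 28 °C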
bCat nuc transl: modulators of beta-catenin nuclear translocation, primary screen, imaging, HeLa cells, immunofluorescence, high-content; nuclear translocation activity, % at 5 µM; 190,000 tested, 0.3% active;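 active means nuclear translocation activity above 50% at 5 µM, with a well cell count of 50 or more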;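 further: per-cell ratio of nuclear to cytoplasmic median beta-catenin stain intensity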
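Signal – beta-catenin immunofluorescence imaging with DAPI · Test system – human HeLa cell line · Dosing – 5 µM primary single dose, 0.1% DMSO, 0.02–20 µM confirmation series · Measure – % activation, nuclear-to-cytoplasmic median beta-catenin signal ratio per cell · Incubation – 24 h compound exposure at 37°C, 5% CO2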
MT stabilize HCS: microtubule stabilizers in HeLa cells, primary screen, imaging, high-content imaging; HeLa tubulin immunostaining HCS, 24 h; share of cells brighter than vehicle mean+2SD; % tubulin-high responders, % at 10 µM; 200,000 tested, 0.83% active;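 active means plate Z-score above 3 for both tubulin-high and condensed-nucleus cell shares, with cell loss under 80%, at 10 µM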;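 further: anti alpha tubulin signal scored within the nucleus-defined area of each cell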
Autophagy HCS: autophagy modulators in MEF cells, primary screen, imaging, high-content, MEF GFP-LC3; MEF GFP-LC3 puncta imaging; test concentration mostly 10 µM; calls only at 10 µM (by protocol); 190,000 tested, 0.98% active;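 active means percentage of spot-positive cells more than 3 SD above its plate mean, without a fluorescence outlier flag or 80% toxicity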
Large screens that a line does not name were inactive.

O=C(c1ccc(F)cc1)N1CCN(c2ccc([N+](=O)[O-])c(N3CCCCC3)c2)CC1	none
Cc1ccc(S(=O)(=O)N(CC(=O)N2CCN(c3ccccc3F)CC2)C2CCCCC2)cc1	Lmaj promast 97
Cc1ccc(Cl)cc1NC(=O)c1ccc(NC(=O)CCC(=O)O)cc1	Lmaj promast 53 (no result: bCat nuc transl)
Cc1[nH]n(-c2ncc(-c3ccccc3)s2)c(=O)c1C(c1ccc(Br)cc1)C(C#N)C#N (stereo not given)	Lmaj promast 81
CC1=C(C(=O)Nc2ccccc2)C(c2ccncc2)C(C#N)=C(SCC(=O)Nc2ccccc2)N1 (stereo not given)	Lmaj promast 99.5
CN(Cc1cn(Cc2ccccc2)nc1-c1ccc2c(c1)OCO2)Cc1nccn1C	none
CC(C)N1C(=O)CCN(C=O)c2ccccc21	none (no result: bCat nuc transl)
CC1CCC(N2CCN(S(C)(=O)=O)CC2)CC1 (stereo not given)	Lmaj promast 89
O=C(CN(Cc1ccccc1)S(=O)(=O)c1ccccc1)N/N=C/c1ccc([N+](=O)[O-])cc1	CHOP inh 96
CN(Cc1ccccc1)Cc1nc2c(c(=O)n(C)c(=O)n2C)n1CCCc1ccccc1	CHOP inh 77 (no result: bCat nuc transl)
COc1cc(C)ccc1OCCOc1c(Cl)cc(Cl)cc1Cl	none
COC(=O)c1ccc2c(=O)n(Cc3ccc(C(=O)NC4CCCC4)cc3)c(=S)[nH]c2c1	CHOP inh 85
O=C(CN(Cc1ccco1)C(=O)CCC(=O)Nc1nccs1)NCc1ccccc1	none
N=C1SC(CC(=O)Nc2ccccc2[N+](=O)[O-])C(=O)N1c1ccccc1 (stereo not given)	none (no result: Lmaj promast, MT stabilize HCS, Autophagy HCS)
O=c1[nH]c(SCc2ccccc2)nc2c1cnn2-c1ccc(F)cc1	none
O=S(=O)(c1ccccc1)N1CCN(S(=O)(=O)N2CCCCC2)CC1	none (no result: bCat nuc transl)
O=C(CSc1ccc(Cl)cc1)Nc1cccc(-c2nc3ncccc3o2)c1	CHOP inh 73
CCOc1cc(NC(=S)NCCCN2CCOCC2)c(OCC)cc1NC(=O)c1cccc(C)c1	none
Cc1ccc(CN2CC(C(=O)Nc3ccc4c(C)cc(=O)oc4c3)CC2=O)cc1 (stereo not given)	none
O=C(NCc1cccs1)Nc1cccc(Cl)c1	none (no result: CHOP inh, bCat nuc transl)
CCCCNC(=S)N1CCN(Cc2ccc3c(c2)OCO3)CC1	Lmaj promast 75
Cc1nn2c(NCCCN(C)C)c3c(nc2c1-c1ccccc1)CCCC3	none (no result: Lmaj promast, MT stabilize HCS, Autophagy HCS)
O=C(OCC(=O)N1CCN(Cc2ccccc2)CC1)c1ccc(Cl)cc1	Lmaj promast 57.1
O=C1c2c([N+](=O)[O-])cc([N+](=O)[O-])cc2S(=O)N1Cc1ccccc1 (stereo not given)	none
O=C(COc1ccc2ccccc2c1)Nc1nccs1	none
Cc1ccc(NS(=O)(=O)c2ccc(N3CCN(c4ccc(O)cc4)CC3)c([N+](=O)[O-])c2)c(C)c1	CHOP inh 73.3, Lmaj promast 97.7
Cc1ccccc1NC(=O)Cc1ccccc1	none
CCOC(=O)C1=C(CN2CC(C)CC(C)C2)NC(=O)NC1c1ccc2c(c1)OCO2 (stereo not given)	none
OC(CNCC(c1ccco1)N1CCCCC1)c1ccccc1 (stereo not given)	none (no result: bCat nuc transl)
CCn1c(SCC(=O)N2CCN(c3ccccc3)CC2)nnc1-c1c[nH]c2ccccc12	Lmaj promast 57.5
CCc1sc2nc(SCC(=O)Nc3cc(C)on3)n(-c3cccc(OC)c3)c(=O)c2c1C	CHOP inh 88.7, Autophagy HCS active
O=[N+]([O-])c1ccc(-c2ccc(S(=O)(=O)NCCN3CCCC3)cc2)cc1	Lmaj promast 80
COc1ccc(/C=C2\SC(=S)N(NC(=O)c3ccncc3)C2=O)cc1OC	none
COc1ccc(/C=N/Nc2nc3ccccc3[nH]2)cc1OC	Lmaj promast 99
O=C(COC(=O)c1cc(-c2ccccc2)nc2ccccc12)Nc1ccc2c(c1)OCO2	none
O=C(c1cc2c(s1)CCCC2)N1CCN(Cc2ccc3c(c2)OCO3)CC1	Lmaj promast 94.2
Cc1ccc2ccc(C(Nc3ccccn3)c3ccccc3)c(O)c2n1 (stereo not given)	Lmaj promast 100
COc1ccc2c(c1)NC(c1cc(Cl)cc(Cl)c1O)c1cccn1-2 (stereo not given)	Autophagy HCS active
CC(C)(C)NC(=O)CN(C(=O)Cn1nnc(-c2ccc(Cl)cc2)n1)C1CCN(Cc2ccccc2)CC1	CHOP inh 72
C/C(N)=C(/C#N)C(=O)CSc1cc(C)c2cc(C)cc(C)c2n1	Autophagy HCS active
O=[N+]([O-])c1ccccc1N(CC1CO1)S(=O)(=O)c1ccccc1 (stereo not given)	none (no result: MT stabilize HCS)
O=C(NCCCn1ccnc1)c1cc2cc([N+](=O)[O-])ccc2oc1=O	none
CCOC(=O)N1CCN(CC(O)COC2CC(C)CC(C)(C)C2)CC1 (stereo not given)	Lmaj promast 93
CC1CCN(c2nc3c(c(=O)n(C)c(=O)n3C)n2CCSc2nc3ccccc3s2)CC1	CHOP inh 76
Cc1ccc2nc(-c3ccccc3)cn2c1	CHOP inh 76
Cc1nc2c(C)cccc2cc1C(=O)N/N=C/c1cccnc1	none (no result: bCat nuc transl)
O=C(NC(NC(=S)Nc1ccccc1Cl)C(Cl)(Cl)Cl)c1cccc(Cl)c1 (stereo not given)	CHOP inh 87
COc1ccccc1NS(=O)(=O)c1cc(NC(=O)CCC2CCCC2)ccc1N1CCOCC1	Lmaj promast 98.6
CNCCCOc1ccc(Cl)cc1C(C)(C)C	Lmaj promast 99
CC12C(=O)N(c3ccccn3)C(=O)C1C1C=CC2C1 (stereo not given)	CHOP inh 75 (no result: bCat nuc transl)
COC(=O)c1ccc(CSc2nc3c(c(=O)n2-c2ccc(C)cc2)SCC3)o1	Lmaj promast 97
CC1CCCCN1C(=O)Cn1c(=O)n(C2CCCCC2)c(=O)c2ccccc21 (stereo not given)	CHOP inh 82.1
CSC1=NCCCN1C(=O)c1c(-c2ccccc2Cl)noc1C	none (no result: Lmaj promast, MT stabilize HCS, Autophagy HCS)
CCc1nnc(NC(=O)CSc2nnc(Cc3ccccc3)n2-c2ccccc2)s1	none
CC1CCCN(CC(=O)Nc2ccc(S(=O)(=O)NC3CCCCC3)cc2)C1 (stereo not given)	none
Cc1ccc(C(c2nnnn2Cc2ccccc2)N2CCN(Cc3ccccc3)CC2)cc1 (stereo not given)	Lmaj promast 92
CCOC(=O)N1CCN(C(=O)CSc2nnc(COc3ccc(Cl)cc3)o2)CC1	none
CCOC(=O)C1CCN(c2nc3ccccc3nc2C(C#N)C(=O)OC(C)COC)CC1 (stereo not given)	none (no result: bCat nuc transl)
Cc1cccc[n+]1CC(=O)/C=C1\N(C)c2ccccc2C1(C)C	Lmaj promast 84
COc1ccc(CC(=O)Nc2ccc3c(C)cc(=O)oc3c2)cc1OC	Lmaj promast 63.9
O=C(Cc1ccccc1Cl)Nc1nc2ccccc2[nH]1	none (no result: Lmaj promast, MT stabilize HCS, Autophagy HCS)
Cc1ccc(NC(=O)/C=C/c2ccc([N+](=O)[O-])s2)cc1	Lmaj promast 97
